Test results published in ChEMBL document CHEMBL1145041, “Synthesis and structure-activity relationships of cis-tetrahydrophthalazinone/pyridazinone hybrids: a novel series of potent dual PDE3/PDE4 inhibitory agents” (J Med Chem, 2003).

Experiments:
Phosphodiesterase 3 = Phosphodiesterase 3 (Homo sapiens, UniProt Q14432+Q13370); experiment: Inhibition of dual cGMP-inhibited phosphodiesterase 3 (PDE3) was determined in homogenates from human platelets.
How it was run: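 Enzyme source: homogenates of human platelets. Values as pIC50 (−log IC50), mean of two independent determinations each run in triplicate.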

Mus musculus [1] = experiment: In vivo inhibition of arachidonic acid induced mouse ear edema 1 hr after pretreatment with 30 umol/kg peroral dose; format: functional; settings: po
How it was run: (§1)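 Mice dosed orally at 30 µmol/kg, 1 h before arachidonic acid applied to ear; edema read 1 h after AA (2 h post-dose). Percent inhibition of edema formation calculated versus provoked untreated controls; maximal attainable inhibition in model 80%.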

Phosphodiesterase 4 = Phosphodiesterase 4 (Homo sapiens, UniProt P27815+Q08499+Q07343+Q08493); experiment: inhibition of cAMP-specific phosphodiesterase 4 (PDE4) was determined in cytosol from human neutrophils; format: protein assay
How it was run: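 Enzyme source: cytosol of human neutrophils. Values as pIC50 (−log IC50), mean of two independent determinations each run in triplicate.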

Mus musculus [2] = experiment: Inhibition of arachidonic acid (AA)-induced mouse ear edema after pretreatment with compound (1 h before AA) at a drug concentration of 30 umol/kg po.; format: functional; how it was run: as §1

Row | Compound | Log IC50 (Phosphodiesterase 3) | inhibition in vivo at 30 µmol/kg (Mus musculus [1]) | Log IC50 (Phosphodiesterase 4) | inhibition in vivo at 30 µmol/kg (Mus musculus [2])
1 | CC1CC(=O)NN=C1c1ccc(-n2cnc3c2CCCC3)cc1 (stereo not drawn) [TETRAHYDROBENXIMIDAZOLE] | -6.3 | – | – | –
2 | COc1ccc(C2=NN(c3ccccc3)C(=O)C3CC=CCC23)cc1OC (stereo not drawn) | < -5 | 13% | -7.9 | –
3 | COc1ccc(C2=NN(CC(=O)Nc3cccc(C4=NNC(=O)CC4C)c3)C(=O)C3CC=CCC23)cc1OC (stereo not drawn) | -5.8 | – | -8.4 | –
4 | COc1ccc(C2=NN(c3ccc(-c4ccc(O)nn4)cc3)C(=O)C3CC=CCC23)cc1OC (stereo not drawn) | -5.4 | – | -8.1 | 8%
5 | COc1ccc(C2=NN(c3ccc(C4=NNC(=O)CC4C)cc3)C(=O)C3CC=CCC23)cc1OC (stereo not drawn) | -6.7 | – | -8.4 | 34%
6 | COc1ccc(C2=NN(c3ccccc3)C(=O)C3CC=CCC23)cc1Cl (stereo not drawn) | < -5 | – | -7.1 | –
7 | COc1ccc(C2=NN(CCCCC(=O)Nc3ccc(C4=NNC(=O)CC4C)cc3)C(=O)C3CC=CCC23)cc1OC (stereo not drawn) | -7 | – | -8.2 | 26%
8 | COc1ccc(C2=NN(CCCCOc3ccc(C4=NNC(=O)CC4C)cc3)C(=O)C3CC=CCC23)cc1OC (stereo not drawn) | -7.1 | – | -8.7 | 32%
9 | COc1ccc(C2=NN(CC(=O)Nc3ccc(C4=NNC(=O)CC4C)cc3)C(=O)C3CC=CCC23)cc1OC (stereo not drawn) | -6.7 | – | -8.4 | 13%
10 | COc1ccc(C2=NN(CCCCC(=O)Nc3ccc(-c4ccc(O)nn4)cc3)C(=O)C3CC=CCC23)cc1OC (stereo not drawn) | -6.1 | – | -8.2 | 27%
11 | COc1ccc(C2=NN(c3ccc(C4=NNC(=O)CC4C)cc3)C(=O)C3CC=CCC23)cc1OC1CCCC1 (stereo not drawn) | -6.3 | – | -7.8 | 18%
12 | COc1ccc(C2=NN(c3ccc(C4=NNC(=O)CC4C)cc3)C(=O)C3CC=CCC23)cc1Cl (stereo not drawn) | -7.1 | – | -7 | 35%
13 | COc1ccc([C@]2(C#N)CC[C@@H](C(=O)O)CC2)cc1OC1CCCC1 [CILOMILAST] | < -5 | – | – | 33%
14 | CCOc1ccc(C2=NN(CCCCOc3ccc(C4=NNC(=O)CC4C)cc3)C(=O)C3CC=CCC23)cc1OCC (stereo not drawn) | -6.7 | – | -8.6 | 46%
15 | COc1ccc(C2=NN(CCCCOc3ccc(C4=NNC(=O)CC4C)cc3)C(=O)C3CC=CCC23)cc1Cl (stereo not drawn) | -7.5 | – | -7.8 | 47%
16 | CCOc1ccc(C2=NN(c3ccc(C4=NNC(=O)CC4C)cc3)C(=O)C3CC=CCC23)cc1OCC (stereo not drawn) | -6.6 | – | -8.1 | 42%
17 | COc1ccc(C2=NN(c3ccccc3)C(=O)C3CC=CCC23)cc1OC1CCCC1 (stereo not drawn) | < -5 | – | -7.8 | –
18 | COc1cc(-c2ccc(=O)[nH]n2)ccc1OC(F)F [ZARDAVERINE] | – | – | – | 22%
19 | CC1(C)C(=O)Nc2ccc(-c3ccc(O)nn3)cc21 | -6.9 | – | – | –
20 | CCOc1ccc(C2=NN(c3ccccc3)C(=O)C3CC=CCC23)cc1OCC (stereo not drawn) | < -5 | – | -7.7 | –
21 | CC1CC(=O)NN=C1c1ccc2c(c1)C(C)(C)C(=O)N2 (stereo not drawn) | -7.9 | – | – | –
22 | COc1ccc(C2=NN(CC(=O)Nc3ccc(-c4ccc(O)nn4)cc3)C(=O)C3CC=CCC23)cc1OC (stereo not drawn) | -5.9 | – | -8.1 | 31%
